Here are results for two compounds from ChEMBL document CHEMBL4359883, “4(1H)-quinolone derivatives overcome acquired resistance to anti-microtubule agents by targeting the colchicine site of β-tubulin” (Eur J Med Chem, 2019).

pIC50: −log10 of the molar value. The source made the active and inactive calls. The calls are words filed in the database; no cut-off is given here.

In one data set the test system is A549. The data set can be described thus: Antiproliferative activity against human A549 cells assessed as reduction in cell viability after 72 hrs by MTS assay. Particulars: A549, 72 h. Format: functional, cell-based. Put shortly:
(§1)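 Cells plated at 2000/well, cultured overnight, then exposed to a range of compound concentrations for 72 h. MTS reagent added for 1–4 h at 37 °C and absorbance read at 490 nm. Cultured in RPMI 1640 or DMEM with 10% heat-inactivated FBS under 5% CO2. Data are the mean of three determinations.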
In general terms: Formazan colour is commonly taken as a measure of viable cells.

Data set [1] deals with CL1-0. Kind of data set: Antiproliferative activity against human CL1-0 cells assessed as reduction in colony formation after 14 days by crystal violet staining based assay. It counts as functional, cell-based. Put shortly: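 Seeded at 1000 cells/well, cultured overnight, then treated with 12.5–200 nM for 14 days. Colonies fixed in 3.7% paraformaldehyde, stained with 0.04% crystal violet and dissolved in DMSO, then absorbance read at 590 nm. Mean ± SD.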

In data set [2] the test system is NCI-H1975. The data set can be described thus: Induction of mitotic arrest in human NCI-H1975 cells assessed as cyclin A at 40 to 80 nM after 24 hrs by immunoblotting analysis. It counts as functional, cell-based. In general terms: In western blotting, separated proteins are transferred to a membrane and probed.
Data set [3] concerns NCI-H1975. The data set can be described thus: Cell cycle arrest in human NCI-H1975 cells assessed as increase in cell population at G2/M phase after 24 hrs by propidium iodide-staining based flow cytometry. Format: functional. Put shortly: (§2)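 Cells treated for 24 h, then trypsinized and fixed overnight in ice-cold 70% ethanol. Stained for 30 min with propidium iodide (10 µg/mL) plus RNase (20 µg/mL), and DNA content measured by flow cytometry. Mean ± SD.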
Background: A flow cytometer gives signals particle by particle.

Data set [4] deals with T1, Tubulin (Homo sapiens) (UniProt P68371+Q9H4B7+P0DPH7+P68366+Q13509+Q71U36+P04350+Q3ZCM7+P07437+P68363+Q9BQE3+Q6PEY2+Q13885+Q9BVA1+Q9BUF5). Kind of data set: Induction of microtubule depolymerization in human CL1-0 cells at 20 nM after 6 hrs by DAPI staining based DAPI staining based confocal microscopic analysis. Format: cell-based. Put shortly:
(§3)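 Cells exposed for 6 h, fixed in 3.7% paraformaldehyde, permeabilized with 0.1% Triton X-100. Stained with anti-α-tubulin (1:1000) overnight at 4 °C, FITC secondary 1 h at 37 °C, nuclei counterstained with DAPI. Imaged by confocal laser scanning microscopy.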

For a further data set, the system named is IGROV-1. Kind of data set: Antiproliferative activity against human IGROV1 cells assessed as reduction in cell viability after 72 hrs by MTS assay. Format: functional, cell-based. Particulars: IGROV-1, 72 h. Put shortly:
as §1

For data set [5], the system named is NCI-H1975. Kind of data set: Induction of apoptosis in human NCI-H1975 cells assessed as increase in cytochrome c level in cytosol at 40 to 80 nM after 24 hrs by immunoblotting analysis. Format: functional, cell-based.
For data set [6], the system named is CL1-0. Kind of data set: Cell cycle arrest in human CL1-0 cells assessed as increase in cell population at sub-G1 phase after 24 hrs by propidium iodide-staining based flow cytometry. It counts as functional. Put shortly: as §2
Data set [7] deals with NCI-H1975. The data set can be described thus: Induction of mitotic arrest in human NCI-H1975 cells assessed as increase in cyclin B1 expression at 40 to 80 nM after 24 hrs by immunoblotting analysis. Format: functional, cell-based.
Data set [8] is described as follows: Cytotoxicity against human bronchial epithelial cells assessed as reduction in cell viability after 72 hrs by MTS assay. Format: cell-based. Put shortly: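 Cells plated at 2000 per well, cultured overnight, then exposed to a range of compound concentrations for 72 h. MTS reagent added, 1–4 h at 37 °C, absorbance read at 490 nm. Mean of three determinations.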

The subject of another data set is SK-OV-3. The data set can be described thus: Antiproliferative activity against human SKOV3 cells assessed as reduction in cell viability after 72 hrs by MTS assay. Particulars: SK-OV-3, 72 h. Format: functional, cell-based. Put shortly: as §1
The subject of data set [9] is CL1-0. The data set can be described thus: Induction of mitotic arrest in human CL1-0 cells assessed as cyclin A expression at 20 to 40 nM after 24 hrs by immunoblotting analysis. It counts as functional, cell-based.
In data set [10] the test system is NCI-H1975. The data set can be described thus: Induction of apoptosis in human NCI-H1975 cells assessed as bax protein expression after 24 hrs by immunoblotting analysis. It counts as functional, cell-based.
Data set [11] relates to CL1-0. The data set can be described thus: Antiproliferative activity against human CL1-0 cells assessed as reduction in cell viability after 72 hrs by MTS assay. Format: functional, cell-based. Conditions: CL1-0, 72 h. Put shortly: as §1
Data set [12] relates to CL1-0. The data set can be described thus: Induction of apoptosis in human CL1-0 cells assessed as caspase 8 activation at 20 to 40 nM after 24 hrs by immunoblotting analysis. Format: functional, cell-based.
A further data set concerns the target Tubulin (Sus scrofa) (UniProt P02554+P02550). Kind of data set: Inhibition of porcine tubulin at 5 uM in presence of GTP measured every minute for 1 hr by microplate reader analysis. It counts as protein assay.
In data set [13] the test system is CL1-0. The data set can be described thus: Cell cycle arrest in human CL1-0 cells assessed as increase in cell population at G2/M phase after 24 hrs by propidium iodide-staining based flow cytometry. It counts as functional. Put shortly: as §2
Data set [14] can be described thus: Toxicity in Balb/c mouse xenografted with human KBtax cells assessed as serum ALT level at 8 mg/kg, ip administered 3 times per week and measured after 21 days (reference value: 32.7 +/- 4.8 IU/L). Format: organism-based. Particulars: in vivo, 504 h.
The test system of data set [15] is NCI-H1975. Kind of data set: Induction of apoptosis in human NCI-H1975 cells assessed as PARP cleavage at 25 to 50 nM after 24 hrs by immunoblotting analysis. Format: functional, cell-based.
In data set [16] the target is T1, Tubulin (Homo sapiens). Kind of data set: Inhibition of microtubule polymerization in human NCI-H1975 cells at 25 nM after 6 hr followed by DAPI staining based confocal microscopic analysis. It counts as cell-based. Put shortly: as §3
The species named for data set [17] is Homo sapiens. The data set can be described thus: Effect on p-gp expression in human KBtax cells at 30 to 60 nM after 24 hrs by immunoblotting analysis. It counts as functional, cell-based.
The nature of data set [18]: Toxicity in Balb/c mouse xenografted with human KBtax cells assessed as serum AST level at 8 mg/kg, ip administered 3 times per week and measured after 21 days (reference value: 94.2 +/- 12.5 IU/L). Format: organism-based. Conditions: in vivo, 504 h.
For data set [19], the system named is Homo sapiens. Kind of data set: Induction of apoptosis in human KBtax cells xenografted in Balb/c mouse at 8 mg/kg, ip administered 3 times per week and measured after 21 days by TUNEL staining based histological analysis. It counts as functional, organism-based. Put shortly:
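1×10^7 KBtax cells injected subcutaneously into the right flank of 6-week-old BALB/c nude mice (n = 5 per group). Once tumors established, compound in DMSO given ip three times a week for 21 days. Tumor sections stained with H&E and by TUNEL.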

For data set [20], the species on record is Homo sapiens. Kind of data set: Induction of mitotic arrest in human KBtax cells assessed as increase in p-HH3 expression at 30 to 60 nM after 24 hrs by immunoblotting analysis. Format: functional, cell-based.
A short description of data set [21]: Toxicity in Balb/c mouse xenografted with human NCI-H1975 cells assessed as effect on body mass at 4 to 8 mg/kg, ip administered 3 times per week for 21 days. It counts as organism-based. Conditions: in vivo, 504 h. Put shortly:
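H1975 tumors grown in right flank of 6-week-old BALB/c nude mice; after establishment, 4 or 8 mg/kg compound dissolved in DMSO, or DMSO alone, given intraperitoneally three times a week. Body mass taken before each dose.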

A further data set concerns MDA-MB-231. The data set can be described thus: Antitumour activity against human MDA-MB-231 cells xenografted in Balb/c mouse assessed as tumour size at 4 mg/kg, ip administered three times per week and measured on day 35 (reference value: 218 +/- 20.9 mm3). It counts as functional. Put shortly:
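MDA-MB-231 tumours established in the right flank of 6-week-old BALB/c nude mice. Compound dissolved in DMSO was given ip three times weekly, with a DMSO vehicle group. Tumour volume calculated as 0.5W²L, measured before each dose and compared on day 35.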

A short description of data set [22]: Toxicity in Balb/c mouse xenografted with human KBtax cells assessed as serum BUN level at 8 mg/kg, ip administered 3 times per week and measured after 21 days (reference value: 17.8 +/-1.1 mg/dl). It counts as organism-based. Conditions: in vivo, 504 h.

Sequence of Tubulin (Sus scrofa) (P02550 whole entry, looked up): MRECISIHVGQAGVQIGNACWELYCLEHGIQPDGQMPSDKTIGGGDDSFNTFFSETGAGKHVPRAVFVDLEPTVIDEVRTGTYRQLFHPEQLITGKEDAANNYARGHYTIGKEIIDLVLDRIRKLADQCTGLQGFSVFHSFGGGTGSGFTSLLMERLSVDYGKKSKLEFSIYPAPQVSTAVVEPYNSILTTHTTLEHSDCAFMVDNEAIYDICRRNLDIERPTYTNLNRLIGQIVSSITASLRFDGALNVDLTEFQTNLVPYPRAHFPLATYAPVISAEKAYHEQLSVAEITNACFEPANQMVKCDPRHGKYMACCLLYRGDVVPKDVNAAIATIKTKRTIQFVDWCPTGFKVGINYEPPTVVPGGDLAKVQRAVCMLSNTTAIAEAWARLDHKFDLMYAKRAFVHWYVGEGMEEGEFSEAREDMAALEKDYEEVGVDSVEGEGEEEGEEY
Sequence of Tubulin (Sus scrofa) (P02554 whole entry, looked up): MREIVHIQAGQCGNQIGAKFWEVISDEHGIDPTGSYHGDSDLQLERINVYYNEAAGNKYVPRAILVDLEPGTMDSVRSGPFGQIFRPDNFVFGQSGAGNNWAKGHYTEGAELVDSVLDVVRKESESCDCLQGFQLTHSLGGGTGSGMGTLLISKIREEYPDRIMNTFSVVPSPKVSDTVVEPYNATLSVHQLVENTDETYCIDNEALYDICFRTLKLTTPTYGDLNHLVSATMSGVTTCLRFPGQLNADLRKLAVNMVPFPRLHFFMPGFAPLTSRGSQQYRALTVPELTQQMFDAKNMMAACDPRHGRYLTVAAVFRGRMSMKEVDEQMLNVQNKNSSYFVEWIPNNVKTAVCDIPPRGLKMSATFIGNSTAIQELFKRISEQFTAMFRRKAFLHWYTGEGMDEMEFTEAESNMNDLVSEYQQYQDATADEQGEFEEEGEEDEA

A word on the pIC50: it is −log10 of the IC50, conventionally taken in molar units. As to `CCOC(=O)c1ccc2nc(-c3ccccc3)cc(O)c2c1`, the pIC50 with A549 is 7.70; in the data set on IGROV-1, 7.08; in [8] it was below 5.00; in the data set on SK-OV-3, 7.30; with CL1-0 [11] it was 7.80. In addition, the result in the data set with CL1-0 [1], on Tubulin (Homo sapiens) [4], in the data set with NCI-H1975 [5] and in the data set on NCI-H1975 [7] was Active. The outcome in the data set with NCI-H1975 [2], in the data set with CL1-0 [9] and in the data set on CL1-0 [12] was inactive. Also, the Activity entry in the data set with NCI-H1975 [3], in the data set with CL1-0 [6], in the data set with NCI-H1975 [10] and in the data set on CL1-0 [13] was “Dose-dependent effect” throughout. Moreover, the “tubulin inhibition call (active/not active)” value on Tubulin (Sus scrofa) is “Active”.

Turning to `CCOC(=O)c1ccc2[nH]c(-c3cccc(F)c3)cc(=O)c2c1`, the Activity is 64 IU/L in data set [14]; 120.7 IU/L in [18]; “Non-Toxic” in data set [21]; 105 mm3 in the data set on MDA-MB-231; 18.2 mg/dL in data set [22]. In addition, the result in the data set with NCI-H1975 [15], in the data set with Homo sapiens [19] and in the data set filed under Homo sapiens [20] was Active. The inhibition result on Tubulin (Homo sapiens) [16] was “Active”. Besides, the outcome in the data set filed under Homo sapiens [17] was inactive.
